In the EternaBench riboswitch data:

System: MS2 coat protein
Assay: apparent Kd, MS2 coat protein; higher = weaker binding; RNA-MaP array; FMN 200 µM where present
How it was run: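 Stalled E. coli RNA polymerase produced the designs on Illumina sequencing-chip clusters. SNAP-549-labelled MS2 coat protein was added from 0.7 or 1.5 nM, doubling to 3 µM, without and then with constant ligand, in 100 mM Tris-HCl pH 7.5, 80 mM KCl, 4 mM MgCl2, BSA, DTT, yeast tRNA and Tween-20. The apparent Kd is the median of filtered per-cluster fits of green signal normalised to red-channel RNA signal and control-cluster median Fmax.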

[1] = designed as: ON switch for flavin mononucleotide, no ligand
[2] = ligand present: flavin mononucleotide, designed as: ON switch for flavin mononucleotide
[3] = designed as: OFF switch for flavin mononucleotide, no ligand
[4] = ligand present: flavin mononucleotide, designed as: OFF switch for flavin mononucleotide

AAGUUUGUACGAGGAUAUCAAUUGUUUCUAAAUUCAACAUGAGGAUCACCCAUGUAACAAUGGAGUGAGAAGGCGUGUGGGCAA
apparent Kd [1]: 214 nM | apparent Kd [2]: 203 nM

AAUAAACACACAGGAUAUAGCAUCGUCGUUGCGAACUUAGCGACGUCGAUGCUAGAAGGGUGAAAACAUGAGGAUCACCCAUGU
apparent Kd [1]: 80.9 nM | apparent Kd [2]: 20.1 nM

AAUAAACUCACAGGAUAUAGCAUAGGUCGCGUGAACUUACAGGCGACUAUGCUAGAAGGGUGACCACAUGAGGAUCACCCAUGU
apparent Kd [1]: 734 nM | apparent Kd [2]: 145 nM

AAUAACAGAGGAUAUACUAUUUUAUGUAUUUAUUAUUUUAAACAUGAGGAUCACCCAUGUAGAAGGCUGAGUAA
apparent Kd [3]: 23.8 nM | apparent Kd [4]: 21.3 nM

AAUAACAGAGGAUAUACUAUUUUAUGUAUUUAUUAUUUUAAACAUGAGGAUCACCCAUGUAGAAGGCUGAUUAA
apparent Kd [3]: 28.1 nM | apparent Kd [4]: 30.4 nM

AAUAACAGAGGAUAUACUAUUUUAUGUGUUUGUUGUUUUAAACAUGAGGAUCACCCAUGUAGAAGGCUGAUUAA
apparent Kd [3]: 32.7 nM | apparent Kd [4]: 38.8 nM

AAUAACAGAGGAUAUACUGUUUUAUGUAUUUAUUAUUUUAAACAUGAGGAUCACCCAUGUAGAAGGCUGAAUAA
apparent Kd [3]: 21.9 nM | apparent Kd [4]: 18.6 nM

AAUAACAGAGGAUAUACUGUUUUAUGUGUUUAUUGUUUUAAACAUGAGGAUCACCCAUGUAGAAGGCUGAGUAA
apparent Kd [3]: 38.9 nM | apparent Kd [4]: 39 nM

AAUAACAGAGGAUAUGCAAAAAUAAGCGGAAACGCAAGAAAACAUGAGGAUCACCCAUGUAGAAGGCUGGAUAA
apparent Kd [3]: 23.6 nM | apparent Kd [4]: 17.6 nM

AAUAAUAAUGUCAGGAUAUCUAGAGCUUCGGCUCUAGAGAAGGGACAUGAGGAUCACCCAUGUCACUCAAUAAU
apparent Kd [3]: 16.2 nM | apparent Kd [4]: 27.2 nM

AAUAAUCAGUAAGGAUAUACUAGCGAUUAGCUUGUAGAAGGUACAGUCUUAUGUAUAACAUGUUAACAUGAGGAUCACCCAUGU
apparent Kd [1]: 62.9 nM | apparent Kd [2]: 33.3 nM

AAUACAAAUAGUCAGGAUAUCAAAAAUAAGACAUGAGGAUCACCCAUGUAAUAAGUAAAAGUAAAUGAGAAGGGACAGGGUGAAA
apparent Kd [1]: 168 nM | apparent Kd [2]: 266 nM

AAUAGUGGAGGAUAUACAUGAGGAUCACCCAUGUAGAAAGGAAGUGUAUAUAUGGCGUGUAGAAGGCCAAAUAA
apparent Kd [3]: 36.4 nM | apparent Kd [4]: 34.1 nM

AAUAUAAAGAGCUGGAACCUAAUAACAUGAGGAUCACCCAUGUAGGAUAUCAGCACGAUAAGUGCUGAGAAGGACAUCCAGCUC
apparent Kd [3]: 14.7 nM | apparent Kd [4]: 14.8 nM

AAUAUAAGAGCUGGCUCUAAAAGAACAUGAGGAUCACCCAUGUAGGAUAUCAGCACGAUAAGUGCUGAGAAGGACAACCAGCUC
apparent Kd [3]: 16.7 nM | apparent Kd [4]: 15.7 nM

AAUAUACAUGAGGAUCACCCAUGUUUUGGUGCAUGAGGAUAUAAAAACAAUUACAUAAAGUUAGAAGGCAUGAAUA
apparent Kd [1]: 54.9 nM | apparent Kd [2]: 47.9 nM

AAUAUGAGCUGGAAUAUAAACCUCACAUGAGGAUCACCCAUGUAGGAUAUCAGCACGAUAAGUGCUGAGAAGGACAACCAGCUC
apparent Kd [3]: 15.1 nM | apparent Kd [4]: 17.1 nM

AAUAUGAGCUGGUAUAUAAACCUCACAUGAGGAUCACCCAUGUAGGAUAUCAGCACGAUAAGUGCUGAGAAGGACAUCCAGCUC
apparent Kd [3]: 15.4 nM | apparent Kd [4]: 17.8 nM

AAUAUGUUGCAGAAGGCCAUGUUGUGGUAGUGCCUCAUGACAUGAGGAUCACCCAUGUCUGUGAUGGAGGAUAUGCAAUAUAUU
apparent Kd [3]: 8.15 nM | apparent Kd [4]: 37 nM

AAUAUUUAUUGAGGAUAUUCAUACACUGUAUACGGAGAAGGCAAUCAAUCAUGAGGACAUGAGGAUCACCCAUGUUGUGACCAU
apparent Kd [1]: 10.7 nM | apparent Kd [2]: 9.69 nM

AAUAUUUUUUGAGGAUAUUCAUACACUGUAUACGGAGAAGGCAAACAAUCAUGAGGACAUGAGGAUCACCCAUGUUGUGACCAU
apparent Kd [1]: 20.1 nM | apparent Kd [2]: 12.8 nM

AAUCAUGUCCGAGGAUAUCUGGAAACAUUUUCAAGAGAAGGCGGACAUGAGGAUCACCCAUGUCUCUCCUCAUCAACUACAAAU
apparent Kd [3]: 14.6 nM | apparent Kd [4]: 89 nM

AAUCCACAUGAGGAUCACCCAUGUCAGGAAAUGACAGGAUAUAGCGAAAAAAAAAAAAAGCUAGAAGGGUCUAAUU
apparent Kd [1]: 175 nM | apparent Kd [2]: 67.5 nM

AAUGCCAAUGAAGGAUAUACAAACAUGAGGAUCACCCAUGUGUCUUUCGUGUAAGUGGAAUUCGCGUAGAAGGUCAUUGACAUA
apparent Kd [3]: 38.3 nM | apparent Kd [4]: 22.3 nM

AAUGGCGUGAUAACGCUAAUUAAAACAUGAGGAUCACCCAUGUAGGAUAUCCUACCGAAAUGGUAGGAGAAGGACAAGCAAUGA
apparent Kd [3]: 33.4 nM | apparent Kd [4]: 27.7 nM

AAUGUAUCCUCGGGAUCCACAUGAGGAUCACCCAUGUAGACUCAGGAUAUCCAAUGCGUUGGCAGGGAGAAGGGAGCUCGCAUG
apparent Kd [3]: 33.7 nM | apparent Kd [4]: 38.7 nM

AAUGUGUGUCGAGGAUAUAUAACAUGACAACAAACACAUACAUGAGGAUCACCCAUGUCCCAUGUAUAGAAGGCGAUGUGUGUG
apparent Kd [1]: 219 nM | apparent Kd [2]: 434 nM
